Shown are actives, neighbours in structure and some others; about 2.8% of the full set was active somewhere.
Mcl1 Noxa PPI: disrupts binding of human Mcl-1 to Noxa peptide; AID 1022; inhibition, % at 21.7 µM; TR-FRET Mcl-1/Noxa peptide binding, 2 h; actives 1.5% (n = 220,000);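 active = compounds that cut the protein-peptide binding signal by more than 50% relative to plate controls in a single-dose test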;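 also: His-tagged Mcl-1 with rhodamine Noxa BH3 peptide and terbium anti-His antibody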
Target sequence (Q07820 whole entry, looked up): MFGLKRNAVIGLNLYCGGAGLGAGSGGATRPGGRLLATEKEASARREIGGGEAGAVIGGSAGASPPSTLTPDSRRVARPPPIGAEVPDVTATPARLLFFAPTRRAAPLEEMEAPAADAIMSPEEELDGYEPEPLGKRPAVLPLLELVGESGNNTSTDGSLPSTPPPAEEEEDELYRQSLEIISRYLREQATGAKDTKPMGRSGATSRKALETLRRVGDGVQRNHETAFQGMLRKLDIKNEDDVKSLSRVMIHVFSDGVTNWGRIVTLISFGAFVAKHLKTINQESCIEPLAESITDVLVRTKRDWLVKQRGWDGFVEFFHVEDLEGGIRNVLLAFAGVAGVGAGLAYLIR
Calpain2 inh: blocks pig calpain II enzyme activity. purified calpain II, fluorogenic peptide substrate, 30 min. inhibition, % at 16 µM. actives 0.37% (n = 220,000);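 active = inhibition above about 50%, limit read from the data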
Arbovirus inh: blocks arbovirus infection; arbovirus infection cell-based antiviral screen; inhibition, % at 10 µM; actives 0.37% (n = 200,000); AID 1251; in the data active = inhibition above about 30%
Bim-Mcl-1: disrupts Bim peptide binding to human Mcl-1; Bead-based flow cytometry, Bim peptide-Mcl-1 binding; actives 0.1% (n = 190,000); Q07820; AID 1009; inhibition, % at 10 µM; in the data active = inhibition above about 40%
Calb biofilm kill: mixtures killing C. albicans biofilm | C. albicans biofilm persisters + clotrimazole, fluorescence viability; primary screen in compound mixtures of four per well | inhibition, % at 7.6 µM | actives 0.02% (n = 120,000) | AID 1242;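 active = inhibition above 30.3% in the primary screen of four-compound pools, then above 30% when the compound was retested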;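 also: compounds exposed to preformed 24 h biofilms for 48 h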
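System: C. albicans CAF4-2 wild-type biofilms; Medium: RPMI/MOPS medium, pH 7.0; Reagent: Clotrimazole, 50 µg/mL; Times: biofilm formation 24 h, compound exposure 48 h, 37 °C; Detection: 2-h Alamar Blue fluorescence, 535/590 nm excitation/emission; Evaluation: percent inhibition of biofilm viability.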
Mcl1 Bid PPI: Mcl-1/Bid interaction inhibition; actives 0.97% (n = 220,000); AID 1021; inhibition, % at 21.7 µM; TR-FRET Mcl-1/Bid-Dy647 peptide binding, 1536-well;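 active = compounds that cut the binding signal by more than half at the single screening dose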;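 also: His-tagged Mcl-1 with europium anti-His antibody binding Bid BH3 peptide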
Each line names hits and unclear results; the compound was inactive in the other large screens.

COCCNC(=S)N1CCOCC1	none
O=C(Nc1cccc(S(=O)(=O)NC2=NCCCCC2)c1)c1cc(-c2ccncc2)nc2ccccc12	Mcl1 Noxa PPI 54
Cc1[nH]c2ccccc2c1C(c1ccncc1)N1CCN(c2ccccn2)CC1 (stereo not drawn)	none
Cc1ccccc1OCC(=O)N1N=C(c2cccnc2)CC1(O)C(F)(F)F (stereo not drawn)	none
Cc1ccc(N=Nc2c(C)[nH]n(C(N)=S)c2=O)cc1C	none
O=C(CN1C(=O)S/C(=C\c2ccccc2)C1=O)NNC(=O)c1ccccc1O	none
Cc1ccccc1-n1c(SC/C(O)=C(\C#N)c2nc3ccccc3[nH]2)nnc1-c1ccncc1	none (no result: Calb biofilm kill)
O=C(COC(=O)C12CC3CC(CC(C3)C1)C2)Nc1ccc(OC(F)F)cc1	none (no result: Calb biofilm kill)
COc1ccccc1C(=O)NNC(=O)CCCN1C(=O)/C(=C/c2cccs2)SC1=S	Mcl1 Noxa PPI 52
CCc1noc(C)c1C(=O)N1CCCC(CCC(=O)NCc2ccc(F)c(F)c2)C1 (stereo not drawn)	none
CCOc1ccc(NS(=O)(=O)c2ccc(NC(=S)NC(=O)CC(C)C)cc2)cc1	Calpain2 inh 52 (no result: Calb biofilm kill)
CCc1nnc(NC(=O)CSc2nnc(Cc3cc(=O)[nH]c(=O)[nH]3)n2-c2cccc(OC)c2)s1	none
Cc1nc(-c2ccc(S(=O)(=O)NCc3ccccn3)s2)cs1	none (no result: Arbovirus inh, Bim-Mcl-1)
O=C(O)/C=C/C(=O)N1CCN(c2cccc(Cl)c2)CC1	none
COc1cc(-c2nc(-c3ccccc3)c(-c3cccs3)[nH]2)cc(OC)c1O	Mcl1 Noxa PPI 54.7 (no result: Calb biofilm kill)
COc1ccc(-c2cc3ccccc3oc2=O)cc1NC(=O)c1ccc([N+](=O)[O-])o1	Mcl1 Bid PPI 65.2 (no result: Calb biofilm kill)
CN(C)CCCN(C(=O)c1ccc2c(c1)CCCC2)c1nc2c(F)cccc2s1	Mcl1 Noxa PPI 56
O=C(Cc1c(F)cccc1Cl)Nc1ccon1	Mcl1 Bid PPI 83 (no result: Calb biofilm kill)
CC1C/C(=C/c2ccco2)C(=O)/C(=C/c2ccco2)C1 (stereo not drawn)	Mcl1 Noxa PPI 53
CCOc1cccc2cc(-c3nnc(NCc4ccco4)s3)c(=O)oc12	Mcl1 Noxa PPI 63.8 (no result: Calb biofilm kill)
Cc1csc(SCC(=O)NC(=O)NCCC(C)C)n1	none
O=C(NCc1ccccc1)c1cccc(NS(=O)(=O)c2cccc3cccnc23)c1	none
Cc1csc(NC(=O)CN2C(=O)C3CC=CCC3C2=O)n1 (stereo not drawn)	Arbovirus inh 31 (no result: Calb biofilm kill)
CC1=C(C(=O)OCC2CCCO2)C(c2ccc(F)cc2)NC(=O)N1 (stereo not drawn)	none
Cc1ccc2nc3c(c(Nc4ccc5c(c4)OCCO5)c2c1)CCC3	Mcl1 Noxa PPI 56
COc1ccc(C(=O)Nc2ccccc2C(=O)O)cc1NC(=O)C(c1ccccc1)c1ccccc1	none (no result: Arbovirus inh, Bim-Mcl-1)
CN1CCN(Cc2c(O)ccc3occ(C(=O)c4ccccc4)c23)CC1	none (no result: Calb biofilm kill)
Cc1ccc2c(c1)CCCN2C(=O)c1ccc2c(c1)OCO2	Calpain2 inh 50 (no result: Calb biofilm kill)
COc1ccccc1CN=Cc1[nH]c2ccc(Br)c(Cl)c2c1O	none (no result: Calb biofilm kill)
CC(O)CNc1nc(Cl)c(C#N)s1 (stereo not drawn)	none
CCOCCCNC1=C(Cl)C(=O)c2ccccc2C1=O	Mcl1 Noxa PPI 63.9 (no result: Arbovirus inh, Bim-Mcl-1)
Cc1ccc(S(=O)(=O)N(CC(=O)N/N=C/c2cccc(Cl)c2)c2cccc3cccnc23)cc1	Mcl1 Bid PPI 86 (no result: Calb biofilm kill)
Brc1c(NC2=NCCN2)ccc2nccnc12	Mcl1 Noxa PPI 59
Cc1cccc2cc3c(N)c(C#N)sc3nc12	none (no result: Calb biofilm kill)
O=C1CCCC(O)=C1C(C#Cc1ccccc1)C1=C(O)CCCC1=O	Mcl1 Noxa PPI 52 (no result: Calb biofilm kill)
O=C(Cn1cnc2scc(-c3ccc(Br)cc3)c2c1=O)N1CCOCC1	none
Nc1nc(SCc2ccc([N+](=O)[O-])cc2)nc2nc3c(cc12)CCCC3	Mcl1 Bid PPI 78.8
COc1cc(OC)cc(C(=O)N[C@H](C(=O)OCC(=O)NC(=O)c2cccn2C)C(C)C)c1	Mcl1 Bid PPI 92
CC(C)Cn1c(N)c(C(=O)COC(=O)c2ccccc2F)c(=O)n(C)c1=O	none
Cc1cccc(NC(=O)CN2C(=O)N/C(=C/c3ccc(C)o3)C2=O)c1	Mcl1 Noxa PPI 85.3
COc1cc(NC(=O)c2cccs2)c(C(=O)OCC(=O)NCc2ccco2)cc1OC	Mcl1 Noxa PPI 63 (no result: Calb biofilm kill)
O=[N+]([O-])c1c(Nc2ccccn2)cc(Cl)c2nonc12	Mcl1 Noxa PPI 57 (no result: Arbovirus inh, Bim-Mcl-1)
COc1ccc(/C=C2\SC(=O)N(CC(=O)NNC(=O)c3ccccc3O)C2=O)cc1	Mcl1 Noxa PPI 53
COc1ccc(N2C(=O)NC(NC(=O)c3cccnc3)(C(F)(F)F)C2=O)cc1 (stereo not drawn)	none
CCN(CC)C(=O)COc1ccc(-c2nnc(Nc3ccc(OC)c(C(=O)NC)c3)c3ccccc23)cc1	none (no result: Arbovirus inh, Bim-Mcl-1)
O=C(Nc1c(Cl)cccc1Cl)c1ccc(-c2ccccc2)cc1	none (no result: Calb biofilm kill)
CC1CCCN(C(=O)c2cccc(S(=O)(=O)Nc3cc(C(F)(F)F)ccc3Cl)c2)C1 (stereo not drawn)	Arbovirus inh 42.0
COc1cc(OC)c2c(O)c3c(c(-c4c5c(c(O)c6c(OC)cc(OC)cc46)CO[C@@H](C)[C@H]5O)c2c1)[C@H](O)[C@H](C)OC3	Mcl1 Noxa PPI 102, Mcl1 Bid PPI 79
CCN(CCn1cccn1)Cc1c(C(=O)N2C[C@@H](C)O[C@@H](C)C2)nc2ccc(Cl)cn12	none
CC1=CC(=O)c2ccccc2C1=O	none
N#CN(Cc1ccccc1)Cc1ccccc1	none (no result: Arbovirus inh, Bim-Mcl-1)
COc1cc(/C=N/N2C(=O)CSC2=S)cc(Br)c1O	Mcl1 Noxa PPI 58
C/C(=N\NC(=O)COc1ccc(C(C)(C)C)cc1)c1ccc(OC(F)F)cc1	none
Cn1cncc1C(=O)c1ccccc1	none (no result: Arbovirus inh, Bim-Mcl-1)
Cc1ccc(-n2[nH]c(=O)c3cccnc32)cc1	Mcl1 Noxa PPI 65 (no result: Calb biofilm kill)
COc1ccc(/C=N/Nc2snc(SC)c2C#N)cc1OC	Mcl1 Noxa PPI 67 (no result: Calb biofilm kill)
CSCCC(NC(N)=O)C(=O)Nc1ccc(F)c(Cl)c1 (stereo not drawn)	none (no result: Arbovirus inh, Bim-Mcl-1)
Cc1cccc(OCC(=O)Nc2ccc3c(c2)OCO3)c1C	none (no result: Calb biofilm kill)
Cc1cc(C)c2c(N)c(C(=O)Nc3ncc(C)s3)sc2n1	none
CNc1nnc(-c2cc3cc(Cl)ccc3oc2=O)s1	Mcl1 Noxa PPI 63.7 (no result: Calb biofilm kill)
COc1ccc(C(=O)NCCSc2ccccc2)cc1OC	none
COc1cc(/C=C2/C(=O)c3cccc([N+](=O)[O-])c3C2=O)c(Br)cc1O	Mcl1 Noxa PPI 88.2
COc1ccc(-c2cc(CNS(=O)(=O)c3ccccc3)on2)cc1	none
Cc1[nH]c2ccccc2c1C(c1ccncc1)N1CCC(C)CC1 (stereo not drawn)	none
COc1ccccc1N(C)S(=O)(=O)c1ccc(C(=O)OCC(N)=O)cc1	Bim-Mcl-1 44
Cc1ccc(N(C(=O)Cc2cccs2)C(C(=O)NC2CCCCC2)c2ccccn2)cc1C (stereo not drawn)	none
COc1c(Cl)cc(C(=O)Nc2ccccc2-c2ccccc2)cc1Cl	Calpain2 inh 53.7 (no result: Calb biofilm kill)
Cc1cc(C)c(NC(=O)COC(=O)Cc2ccsc2)c(C)c1	Calpain2 inh 62
O=C(Cn1nc(C(F)(F)F)c2c1CCCC2)NCc1ccco1	Mcl1 Bid PPI 98 (no result: Calb biofilm kill)
COc1cccc(/C=N/Nc2snc(SC)c2C#N)c1	none (no result: Calb biofilm kill)

Bioassay records deposited in PubChem by several laboratories.
